This is an account of results in ChEMBL document CHEMBL5705897, “Characterization of WZ4003 and HTH-01-015 as selective inhibitors of the LKB1-tumour-suppressor-activated NUAK kinases” (Biochem J, 2014).

SMILES strings stand for the structures. The source made the active and inactive calls. No cut-off for these calls is given here.

The target of assay [1] is T1, Aurora kinase A (Homo sapiens) (UniProt O14965).
T1 sequence (whole entry): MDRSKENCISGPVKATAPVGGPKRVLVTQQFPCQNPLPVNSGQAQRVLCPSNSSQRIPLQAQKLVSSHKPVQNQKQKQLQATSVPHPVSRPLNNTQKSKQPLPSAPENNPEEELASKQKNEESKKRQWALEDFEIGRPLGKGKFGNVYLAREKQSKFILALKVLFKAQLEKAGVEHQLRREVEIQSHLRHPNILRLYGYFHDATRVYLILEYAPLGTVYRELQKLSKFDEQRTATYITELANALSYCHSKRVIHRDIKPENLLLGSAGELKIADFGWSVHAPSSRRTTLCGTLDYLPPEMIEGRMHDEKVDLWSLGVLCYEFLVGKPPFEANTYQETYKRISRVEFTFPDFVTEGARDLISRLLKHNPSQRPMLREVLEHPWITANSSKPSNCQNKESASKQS
Description: Inhibition of recombinant human N-terminal […] Aurora A (2 to 403 residues) expressed in Escherichia coli assessed as remaining activity at 1 uM using LRRLSLGLRRLSLGLRRLSLGLRRLSLG as substrate incubated for 30 mins in presence of [gamma-33P]ATP by filter binding method relative to control. The procedure, abridged: (§1)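 Screened at the International Centre for Protein Kinase Profiling against a 140-kinase panel, with inhibitor at 0.1 or 1 μM; activity expressed as percentage of DMSO control reactions, mean of triplicate reactions.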

For assay [2], the system named is U2OS. Briefly: Antiproliferative activity against human U2OS cells assessed as reduction in cell viability at 10 uM after 5 days by CellTiter 96 non-radioactive cell proliferation assay. The note with it: time 5.0 day. It is filed as functional, cell-based. The procedure, abridged: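 Colorimetric CellTiter 96 AQueous proliferation assay in 96-well format; 2000 cells/well seeded for U2OS, 3000 cells/well for MEFs; grown 5 days with or without 10 μM inhibitor; run in triplicate. Inhibitors dissolved in DMSO, final DMSO in medium ≤1%. MEFs cultured in DMEM/10% FBS, glutamine, non-essential amino acids, sodium pyruvate.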

Assay [3] has as its target Platelet-derived growth factor receptor alpha (Homo sapiens) (UniProt P16234). Description: Inhibition of recombinant human PDGFRalpha (551 to 10589 residues) expressed in baculovirus infected Sf21 cells assessed as remaining activity at 1 uM using KKKKEEIYFFFG as substrate incubated for 30 mins in presence of [gamma-33P]ATP by filter binding method relative to control. The procedure, abridged:
as §1

The target of assay [4] is Calcium/calmodulin-dependent protein kinase type 1 (Homo sapiens) (UniProt Q14012). Briefly: Inhibition of recombinant human N-terminal GST-tagged CAMK1alpha (2 to 369 residues) expressed in Escherichia coli assessed as remaining activity at 1 uM using YLRRRLSDSNF as substrate incubated for 30 mins in presence of [gamma-33P]ATP by filter binding method relative to control. The procedure, abridged: as §1
Sequence of Calcium/calmodulin-dependent protein kinase type 1 (Homo sapiens) (Q14012 whole entry, looked up, the tested form may be a part): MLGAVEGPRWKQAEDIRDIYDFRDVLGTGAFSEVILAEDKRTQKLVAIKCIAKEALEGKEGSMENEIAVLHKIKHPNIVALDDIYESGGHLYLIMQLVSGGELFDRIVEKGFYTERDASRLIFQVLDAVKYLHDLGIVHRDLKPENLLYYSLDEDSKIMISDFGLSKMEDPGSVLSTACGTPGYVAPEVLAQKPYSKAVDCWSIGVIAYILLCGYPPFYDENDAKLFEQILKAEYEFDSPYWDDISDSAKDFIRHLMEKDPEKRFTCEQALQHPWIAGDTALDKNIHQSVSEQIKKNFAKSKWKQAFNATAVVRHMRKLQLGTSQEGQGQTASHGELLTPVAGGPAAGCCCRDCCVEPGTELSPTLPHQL

Assay [5] deals with Ribosomal protein S6 kinase beta-1 (Homo sapiens), P23443 [T412E]. Description: Inhibition of recombinant human His6-tagged S6K1 T412E mutant (1 to 421 residues) expressed in baculovirus infected Sf21 cells assessed as remaining activity at 1 uM using KKRNRTLTV as substrate incubated for 30 mins in presence of [gamma-33P]ATP by filter binding method relative to control. The method in brief: (§2)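 Run within a 140-kinase specificity panel at the International Centre for Protein Kinase Profiling. Compounds were dissolved in DMSO and tested in vitro at 0.1 or 1 μM. Activity is expressed as percentage of kinase activity in DMSO control reactions, as the mean ± S.D. of triplicate reactions.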
Sequence of Ribosomal protein S6 kinase beta-1 (Homo sapiens), P23443 [T412E] (P23443 whole entry T412E, looked up, the tested form may be a part): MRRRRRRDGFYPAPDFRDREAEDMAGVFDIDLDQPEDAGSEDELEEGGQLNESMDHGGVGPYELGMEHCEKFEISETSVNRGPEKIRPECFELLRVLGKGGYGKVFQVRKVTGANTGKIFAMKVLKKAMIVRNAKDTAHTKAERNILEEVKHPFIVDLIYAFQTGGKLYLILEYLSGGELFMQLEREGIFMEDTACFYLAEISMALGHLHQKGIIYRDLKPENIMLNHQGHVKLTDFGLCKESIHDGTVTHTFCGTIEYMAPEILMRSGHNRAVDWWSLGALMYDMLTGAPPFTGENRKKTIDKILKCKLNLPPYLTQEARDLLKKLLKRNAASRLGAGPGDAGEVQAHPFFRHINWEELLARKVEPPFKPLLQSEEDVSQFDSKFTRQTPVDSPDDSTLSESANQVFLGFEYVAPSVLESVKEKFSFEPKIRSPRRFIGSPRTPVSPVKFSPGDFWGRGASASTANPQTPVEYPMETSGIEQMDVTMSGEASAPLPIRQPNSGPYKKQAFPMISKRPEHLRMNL

Assay [6] addresses Serine/threonine-protein kinase PLK1 (Homo sapiens) (UniProt P53350). Briefly: Inhibition of recombinant human N-terminal His6-tagged PLK1 (1 to 603 residues) expressed in baculovirus infected Sf21 cells assessed as remaining activity at 1 uM using ISDELMDATFADQEAKKK as substrate incubated for 30 mins in presence of [gamma-33P]ATP by filter binding method relative to control. The procedure, abridged: as §1

For assay [7], the target named is T2, NUAK family SNF1-like kinase 1 (Homo sapiens) (UniProt O60285).
T2 sequence (whole entry): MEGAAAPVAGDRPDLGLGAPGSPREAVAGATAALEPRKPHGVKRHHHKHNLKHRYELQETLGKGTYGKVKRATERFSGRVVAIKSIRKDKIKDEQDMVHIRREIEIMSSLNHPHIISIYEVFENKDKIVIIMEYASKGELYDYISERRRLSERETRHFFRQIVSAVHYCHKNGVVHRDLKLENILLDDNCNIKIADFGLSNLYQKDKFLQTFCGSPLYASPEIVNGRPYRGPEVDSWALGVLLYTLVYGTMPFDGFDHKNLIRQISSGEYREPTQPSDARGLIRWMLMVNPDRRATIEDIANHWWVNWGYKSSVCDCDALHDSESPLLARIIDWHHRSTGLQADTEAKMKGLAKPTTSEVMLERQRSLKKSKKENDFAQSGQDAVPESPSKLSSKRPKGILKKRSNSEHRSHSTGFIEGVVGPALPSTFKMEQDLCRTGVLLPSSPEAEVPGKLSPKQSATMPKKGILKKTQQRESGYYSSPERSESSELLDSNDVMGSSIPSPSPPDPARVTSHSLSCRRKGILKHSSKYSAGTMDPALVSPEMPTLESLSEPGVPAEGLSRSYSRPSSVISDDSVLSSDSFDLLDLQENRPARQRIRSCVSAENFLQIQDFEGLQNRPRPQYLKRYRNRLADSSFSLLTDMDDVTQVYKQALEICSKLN
Description: Inhibition of NUAK1 (unknown origin) expressed in HEK293 cells assessed as reduction in MYPT1 phosphorylation at Ser445 residue at 30 uM incubated for 16 hrs by immunoblot analysis. It is filed as cell-based. The method in brief: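 HEK-293 Flp/In T-Rex cells stably expressing HA–NUAK1 or HA–NUAK1[A195T] (doxycycline 0.1 μg/ml, 16–24 h to induce) treated with inhibitor 16 h, then detached in EDTA-PBS dissociation buffer containing the same inhibitor concentration, tapped and spun 70 g 3 min; lysed, endogenous MYPT1 immunoprecipitated from 0.5 mg lysate and immunoblotted for p-Ser445 and total MYPT1; three separate experiments.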
For orientation: Immunoblotting shows a protein as a band on a membrane.

The target in assay [8] is Dual specificity tyrosine-phosphorylation-regulated kinase 3 (Homo sapiens) (UniProt O43781). Description: Inhibition of recombinant human N-terminal GST-tagged DYRK3 (1 to 588 residues) expressed in Escherichia coli assessed as remaining activity at 1 uM using KKISGRLSPIMTEQ as substrate incubated for 30 mins in presence of [gamma-33P]ATP by filter binding method relative to control. The procedure, abridged: as §1
Sequence of Dual specificity tyrosine-phosphorylation-regulated kinase 3 (Homo sapiens) (O43781 whole entry, the tested form may be a part): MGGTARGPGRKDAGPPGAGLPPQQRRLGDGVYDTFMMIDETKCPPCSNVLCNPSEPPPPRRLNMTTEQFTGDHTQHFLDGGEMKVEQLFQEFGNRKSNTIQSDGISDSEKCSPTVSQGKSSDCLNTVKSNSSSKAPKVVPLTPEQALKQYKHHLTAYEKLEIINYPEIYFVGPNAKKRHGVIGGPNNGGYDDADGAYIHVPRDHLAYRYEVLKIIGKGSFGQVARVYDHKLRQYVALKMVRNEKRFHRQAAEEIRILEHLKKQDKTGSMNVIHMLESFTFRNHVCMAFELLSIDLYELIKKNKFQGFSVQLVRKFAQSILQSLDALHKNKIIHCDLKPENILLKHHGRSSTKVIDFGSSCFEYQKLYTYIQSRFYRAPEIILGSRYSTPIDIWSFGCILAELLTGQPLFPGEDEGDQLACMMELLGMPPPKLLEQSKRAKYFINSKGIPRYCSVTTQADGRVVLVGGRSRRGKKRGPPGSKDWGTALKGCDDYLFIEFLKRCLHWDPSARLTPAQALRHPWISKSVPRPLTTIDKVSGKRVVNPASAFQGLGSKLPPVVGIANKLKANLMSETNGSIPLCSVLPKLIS

For assay [9], the target named is Ephrin type-B receptor 4 (Homo sapiens) (UniProt P54760). Description: Inhibition of recombinant human N-terminal His6-tagged EPHB4 (561 to 987 residues) expressed in baculovirus infected Sf21 cells assessed as remaining activity at 1 uM using Poly (Glu,Tyr) as substrate incubated for 30 mins in presence of [gamma-33P]ATP by filter binding method relative to control. The method in brief: as §2
Sequence of Ephrin type-B receptor 4 (Homo sapiens) (P54760 whole entry, the tested form may be a part): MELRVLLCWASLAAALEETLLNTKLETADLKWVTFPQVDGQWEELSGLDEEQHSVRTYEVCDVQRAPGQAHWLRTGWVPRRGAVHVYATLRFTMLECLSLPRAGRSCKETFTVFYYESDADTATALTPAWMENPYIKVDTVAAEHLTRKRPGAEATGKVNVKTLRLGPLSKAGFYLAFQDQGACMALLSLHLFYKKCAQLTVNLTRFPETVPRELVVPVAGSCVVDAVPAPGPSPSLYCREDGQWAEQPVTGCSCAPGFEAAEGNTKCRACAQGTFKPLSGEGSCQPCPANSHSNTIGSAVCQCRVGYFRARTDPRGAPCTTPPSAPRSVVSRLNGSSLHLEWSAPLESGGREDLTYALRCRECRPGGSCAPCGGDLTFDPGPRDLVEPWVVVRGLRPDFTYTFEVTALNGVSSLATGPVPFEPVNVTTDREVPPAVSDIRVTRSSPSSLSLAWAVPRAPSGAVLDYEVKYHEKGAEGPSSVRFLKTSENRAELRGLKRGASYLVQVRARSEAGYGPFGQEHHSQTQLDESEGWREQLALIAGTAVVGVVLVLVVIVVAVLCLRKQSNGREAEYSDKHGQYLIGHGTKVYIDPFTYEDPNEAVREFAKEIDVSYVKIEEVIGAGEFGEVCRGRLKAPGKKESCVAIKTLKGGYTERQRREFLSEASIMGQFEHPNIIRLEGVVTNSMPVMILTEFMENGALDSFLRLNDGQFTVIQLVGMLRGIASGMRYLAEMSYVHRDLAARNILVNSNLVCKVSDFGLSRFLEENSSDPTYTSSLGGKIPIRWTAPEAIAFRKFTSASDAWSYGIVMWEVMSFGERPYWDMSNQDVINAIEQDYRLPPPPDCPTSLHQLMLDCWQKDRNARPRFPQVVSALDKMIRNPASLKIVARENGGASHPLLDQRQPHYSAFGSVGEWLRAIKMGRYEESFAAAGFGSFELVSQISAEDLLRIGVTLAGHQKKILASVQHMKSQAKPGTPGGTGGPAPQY

Assay [10] deals with MAP kinase-interacting serine/threonine-protein kinase 2 (Homo sapiens) (UniProt Q9HBH9). Briefly: Inhibition of recombinant human N-terminal GST/C-terminal His6-tagged MNK2alpha (2 to 465 residues) expressed in Escherichia coli assessed as remaining activity at 1 uM using eIF4E as substrate incubated for 30 mins in presence of [gamma-33P]ATP by filter binding method relative to control. The method in brief: as §1
Sequence of MAP kinase-interacting serine/threonine-protein kinase 2 (Homo sapiens) (Q9HBH9 whole entry, looked up, the tested form may be a part): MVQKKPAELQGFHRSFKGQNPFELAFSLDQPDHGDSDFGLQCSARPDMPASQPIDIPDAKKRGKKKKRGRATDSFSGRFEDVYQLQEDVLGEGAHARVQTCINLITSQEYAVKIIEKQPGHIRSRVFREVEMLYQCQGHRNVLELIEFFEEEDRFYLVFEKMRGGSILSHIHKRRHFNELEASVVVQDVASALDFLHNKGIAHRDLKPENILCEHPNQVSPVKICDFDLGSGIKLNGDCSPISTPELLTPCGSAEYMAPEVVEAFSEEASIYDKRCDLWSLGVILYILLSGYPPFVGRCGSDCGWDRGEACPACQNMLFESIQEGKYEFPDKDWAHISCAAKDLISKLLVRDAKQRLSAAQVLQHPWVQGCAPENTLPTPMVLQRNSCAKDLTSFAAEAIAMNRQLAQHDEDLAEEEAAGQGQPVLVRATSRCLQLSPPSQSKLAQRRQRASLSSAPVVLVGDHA

Sequence of Serine/threonine-protein kinase PLK1 (Homo sapiens) (P53350 whole entry, the tested form may be a part): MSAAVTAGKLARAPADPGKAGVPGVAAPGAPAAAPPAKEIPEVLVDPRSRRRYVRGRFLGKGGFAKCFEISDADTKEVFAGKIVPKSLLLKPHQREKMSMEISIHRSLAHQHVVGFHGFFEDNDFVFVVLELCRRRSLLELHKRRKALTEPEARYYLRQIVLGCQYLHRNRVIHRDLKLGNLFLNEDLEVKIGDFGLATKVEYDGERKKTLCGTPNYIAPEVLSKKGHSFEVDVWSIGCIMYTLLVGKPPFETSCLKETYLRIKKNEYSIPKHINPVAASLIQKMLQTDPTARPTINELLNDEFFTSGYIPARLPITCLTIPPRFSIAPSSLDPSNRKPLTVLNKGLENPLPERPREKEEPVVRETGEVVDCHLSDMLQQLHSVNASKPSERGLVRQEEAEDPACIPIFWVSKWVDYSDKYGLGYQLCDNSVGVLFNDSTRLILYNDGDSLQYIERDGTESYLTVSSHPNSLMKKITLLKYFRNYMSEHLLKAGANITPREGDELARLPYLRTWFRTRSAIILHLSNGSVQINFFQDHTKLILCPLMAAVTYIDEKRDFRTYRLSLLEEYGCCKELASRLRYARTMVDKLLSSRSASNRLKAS
Sequence of Platelet-derived growth factor receptor alpha (Homo sapiens) (P16234 whole entry, the tested form may be a part): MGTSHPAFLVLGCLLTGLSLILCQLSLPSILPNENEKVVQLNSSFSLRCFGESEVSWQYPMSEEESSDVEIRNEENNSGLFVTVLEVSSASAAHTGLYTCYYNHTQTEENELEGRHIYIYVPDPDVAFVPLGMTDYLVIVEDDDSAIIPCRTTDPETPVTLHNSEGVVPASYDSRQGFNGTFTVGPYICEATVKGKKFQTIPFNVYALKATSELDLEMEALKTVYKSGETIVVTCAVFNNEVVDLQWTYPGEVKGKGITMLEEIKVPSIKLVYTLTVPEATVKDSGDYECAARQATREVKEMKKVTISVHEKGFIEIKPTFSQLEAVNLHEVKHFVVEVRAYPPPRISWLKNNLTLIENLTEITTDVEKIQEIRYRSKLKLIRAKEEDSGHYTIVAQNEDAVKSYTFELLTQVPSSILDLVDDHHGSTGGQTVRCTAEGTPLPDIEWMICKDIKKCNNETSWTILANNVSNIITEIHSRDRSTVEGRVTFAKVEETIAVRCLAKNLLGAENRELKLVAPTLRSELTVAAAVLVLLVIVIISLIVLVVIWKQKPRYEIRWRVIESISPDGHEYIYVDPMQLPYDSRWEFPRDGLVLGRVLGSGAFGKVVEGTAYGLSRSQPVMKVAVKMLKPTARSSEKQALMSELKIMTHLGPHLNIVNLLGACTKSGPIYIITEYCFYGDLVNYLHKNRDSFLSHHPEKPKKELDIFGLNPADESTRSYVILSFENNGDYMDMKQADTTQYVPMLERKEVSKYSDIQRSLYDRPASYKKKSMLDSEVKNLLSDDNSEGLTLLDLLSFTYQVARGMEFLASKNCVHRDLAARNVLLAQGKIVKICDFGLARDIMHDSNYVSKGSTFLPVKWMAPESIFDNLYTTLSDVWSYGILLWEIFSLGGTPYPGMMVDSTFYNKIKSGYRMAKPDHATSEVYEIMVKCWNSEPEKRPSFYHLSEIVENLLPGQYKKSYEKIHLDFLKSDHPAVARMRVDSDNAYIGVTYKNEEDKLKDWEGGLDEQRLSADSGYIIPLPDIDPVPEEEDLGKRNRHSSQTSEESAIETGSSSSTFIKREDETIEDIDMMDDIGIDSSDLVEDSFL

`CCC(=O)Nc1cccc(Oc2nc(Nc3ccc(N4CCN(C)CC4)cc3OC)ncc2Cl)c1`: the Activity was determined as 75% in [1]; 96% in assay [3]; 81% in assay [4]; 83% in assay [5]; 84% in assay [6]; 71% in [8]. The Activity in assay [9] came to 83%; in assay [10], 84%. In addition, the inhibition result in assay [2] and in assay [7] was “Active” in each case.
